# CendR NRP1 mod = NRP-1/CendR interaction modulation | O14786 | FAM-RPARPAR peptide binding to NRP-1, fluorescence polarization | inhibition, % at 25 µM | 360,000 compounds, 0.85% hits | AID 602438;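 active = inhibition or corrected inhibition above about 18%, plus a signal ratio from 0.5 to 1.5, limit read from the data, passing the limit was not always enough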
# Tn7 DDE FP = disrupts Tn7 cyclic peptide binding to fibrin D-Dimer-E complex; P02675; FP displacement of FITC-Tn7 peptide from fibrin DD(E); 0% = median of compound wells per plate; inhibition, % at 8.3 µM; 370,000 compounds, 0.13% hits;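 active = inhibition above the mean of compounds falling within the control limits plus 3 SD of them, cut at about 14% in these data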;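 also: 0% = plate median of compound wells and 100% = 10 µM Aha-Tn7 peptide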
# Target sequence (P02675 whole entry, looked up): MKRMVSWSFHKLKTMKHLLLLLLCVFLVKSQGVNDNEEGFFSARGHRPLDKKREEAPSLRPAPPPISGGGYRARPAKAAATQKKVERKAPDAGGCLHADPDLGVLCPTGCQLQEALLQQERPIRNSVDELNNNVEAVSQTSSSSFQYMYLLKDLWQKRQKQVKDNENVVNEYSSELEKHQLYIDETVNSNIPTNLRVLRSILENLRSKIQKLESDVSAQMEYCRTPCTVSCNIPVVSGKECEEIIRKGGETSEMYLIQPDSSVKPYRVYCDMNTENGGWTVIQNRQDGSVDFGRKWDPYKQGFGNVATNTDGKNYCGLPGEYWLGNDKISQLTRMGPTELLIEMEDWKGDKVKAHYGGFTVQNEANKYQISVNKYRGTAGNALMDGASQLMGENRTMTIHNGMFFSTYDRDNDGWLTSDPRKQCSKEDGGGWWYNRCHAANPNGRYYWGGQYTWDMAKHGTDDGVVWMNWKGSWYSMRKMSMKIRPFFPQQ
#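 Assay system: human fibrin DD(E) protein / Input: 2 µM fibrin DD(E) / Benchmarks: high control of 10 µM Aha-Tn7 peptide / Measured by: fluorescence polarization of the labelled Tn7 tracer / Medium: Tris buffer with calcium and detergent, pH 7.8 / Timing: 10 min compound pre-incubation, 3 h probe incubation at room temperature / Repeats: one replicate per compound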
# DDE Tn6 FP inh = inhibitors of Tn6 peptide binding to human fibrin DD(E); Fibrin DD(E) TRITC-Tn6 fluorescence polarization displacement; inhibition, % at 8.3 µM; 370,000 compounds, 0.21% hits; AID 720509;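 active = inhibition above a per-campaign cutoff: mean of compounds within control limits plus 3 SD, cut at about 15% in these data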;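 also: 0% = median of all compound wells on the plate and 100% = blocking peptide control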
# aDG glyco up = alpha-DG glycosylation activation | activation, % at 10 µM | AID 624168 | Pro5-aDG cells, alpha-DG glycosylation AlphaScreen (IIH6); 0% Pro5, 100% B10-LARGE cell signal | 360,000 compounds, 0.22% hits;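 active = activation of at least 8% versus controls, or a plate z-score of at least 8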;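 also: Pro5 are CHO cells carrying HIG-tagged alpha-DG that lacks glycosylation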
# An asterisk follows results filed as active; . = no result given. A selection: hits, their analogues and other compounds. The true share with any hit is near 1.3%.
SMILES,CendR NRP1 mod,Tn7 DDE FP,DDE Tn6 FP inh,aDG glyco up
COc1ccc(-c2ccc(OC)c([C@H]3[C@H]4C=CC[C@@H](C)[C@@H]4C(=O)N3Cc3ccccc3)c2)cc1C,28.9*,4.5,-3.0,0.7
C=CCN(C(=O)CSc1nc2c(sc3ccccc32)c(=O)n1CCN(CC)CC)c1ccccc1,25.1*,2.9,-2.9,1.5
COc1ccc(-c2noc(C(=O)NCc3ccc(F)cc3)n2)cc1OC,36.7*,-8.2,-5.9,0.0
CN(Cc1ccccc1)C(=O)[C@@H]1CCCN1C(=O)[C@@H]1CCCN1C(=O)c1cccc(Cl)c1,22.1*,-10.6,0.0,-0.2
O=C(NCc1cccs1)c1cccnc1C(=O)O,-0.7,.,.,-0.2
COc1ccc(NC(=O)Nc2ccc(Br)cn2)cc1,24.3*,3.8,-3.5,-0.2
Cn1c(=O)n(CCO)c(=O)c2c1nc(Br)n2Cc1ccccc1,-11.7,-1.0,6.5,-0.1
COc1cc(/C=C/CNC[C@H]2O[C@@H](n3cc(C)c(=O)[nH]c3=O)C[C@@H]2O)ccc1O,-4.2,0.5,2.8,1.6
O=C(CCS(=O)(=O)c1ccc(Br)s1)N1CCc2ccccc21,34.3*,-0.7,0.4,0.3
COc1ccc(OC)c(NC(=O)Nc2c(O)ccc3ccccc23)c1,-11.5,6.1,-3.8,0.7
COC(=O)[C@@H](Cc1ccccc1)N[C@H](/C=C/c1ccccc1)[C@@H](O)Cc1ccccc1,.,-3.4,-1.7,.
CNC(=S)Nc1ccc(N2CCCC2)c(S(=O)(=O)Nc2ccc(OC)cc2)c1,41.5*,10.7,0.2,0.3
C[C@H](CO)N1C[C@H](C)[C@@H](CN(C)C(=O)Nc2ccc3c(c2)OCO3)Oc2ccc(NS(=O)(=O)c3ccc(F)cc3)cc2C1=O,7.9,-3.6,7.6,0.0
C[C@H]1CCC[C@H](O)CC(=O)c2c(O)cc(O)cc2CC(=O)O1,.,-7.8,-1.3,.
Cc1ccccc1S(=O)(=O)Nc1nc2ccccc2nc1NCCO,30.7*,-6.4,0.3,0.0
COc1ccc(C(C(=O)NC2CCCC2)N(C(=O)c2snc(C(N)=O)c2N)c2cc(C)ccc2OC)cc1OC (configuration not stated),-0.7,5.5,-2.4,0.0
COc1ccc(Oc2nc3c(c(=O)n(C)c(=O)n3C)n2Cc2ccccc2)cc1,1.7,-1.0,2.9,0.5
COc1cccc(C(=O)O/N=C(\N)c2ccc([N+](=O)[O-])cc2)c1OC,25.1*,-3.5,0.9,0.1
Cc1ccccc1NC(=O)CN1C(=O)CCSc2ccccc21,.,1.9,6.3,.
Cc1cc(=O)n2nc(N3CCCC(C(=O)N4CCc5ccccc54)C3)sc2n1 (configuration not stated),-4.2,.,.,0.4
COc1cccc2cc(-c3nc(-c4cccs4)cs3)c(=O)oc12,47.1*,-2.4,-7.0,-0.7
CC(NCCOCCOc1ccccc1)c1ccccc1 (configuration not stated),25.6*,2.0,2.2,0.3
CCN(C(=O)COC(=O)C(C)(C)Oc1ccc(Cl)cc1)c1c(N)n(Cc2ccccc2)c(=O)[nH]c1=O,-2.3,4.9,-0.5,0.0
O=C(CSc1nnc(-c2cccnc2)n1-c1ccccc1)Nc1ccc2c(c1)OCCO2,.,-6.3,-7.1,.
O=C(c1ccc(S(=O)(=O)NCc2ccco2)cc1)N1CCN(Cc2ccc3c(c2)OCO3)CC1,-1.4,-6.3,-7.3,-0.1
SMILES,CendR NRP1 mod,Tn7 DDE FP,DDE Tn6 FP inh,aDG glyco up
CCC(=O)OCC(=O)N=c1sccn1Cc1ccccc1Cl,26.1*,-2.6,-1.6,-0.3
CCOc1ccc(OCCSc2nc3ccccc3[nH]2)cc1,3.0,-3.4,4.6,0.8
O=C1CCN(Cc2cccnc2)CCN1[C@H](CO)c1ccccc1,22.0*,1.8,13.4,0.1
CC(=O)c1ccc(-c2ccccc2C2=CC(=O)CC(C)(C)C2=O)cc1,.,8.2,2.2,.
O=C1C=CC(=O)c2c(O)c(N3CCN(CCOCCO)CC3)c(Br)c(O)c21,65.1*,1.9,31.4*,-0.4
Cc1ccc(/C=C(\NC(=O)c2ccc(C)cc2)C(=O)NCCCn2ccnc2)cc1,-8.6,-8.6,-3.9,0.2
Cc1ccc(OCc2nnc(SCC(=O)Nc3ccc(S(=O)(=O)Nc4cc(C)nc(C)n4)cc3)n2Cc2ccco2)cc1,.,-1.8,1.3,.
NS(=O)(=O)c1ccc(CNC(=S)NCc2ccc(Cl)cc2)cc1,-4.5,0.9,-1.4,0.1
COCCN1C=C2C(=O)C(C)(OC(=O)CCC(=O)OC)C(=O)C=C2C=C1C1CC1 (configuration not stated),29.3*,.,.,-0.2

# Compound activity as filed in PubChem.
